Measured values from ChEMBL document CHEMBL2440017, “Discovery of a potent, selective, and orally bioavailable histamine H3 receptor antagonist SAR110068 for the treatment of sleep-wake disorders” (Bioorg Med Chem Lett, 2013).
pIC50, pKi: −log10 of the molar value. Values after ≈ are worked out from the molar mass of the structure shown. Active and inactive are the calls of the source. The calls are words filed in the database; no cut-off is given here.

Tests used:
Rattus norvegicus [1] = assay: Awakening activity in rat assessed as decrease in slow wave and REM sleep at 3 to 10 mg/kg, po; type: functional, organism-based
How it was run: (§1)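 Rats given compound orally at 3 or 10 mg/kg, or reference drugs i.p. or p.o. at 10 mg/kg. EEG recorded during the light phase and scored as wakefulness, slow wave sleep and REM sleep. Time-course analysis of the effects.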

Rattus norvegicus [2] = assay: Awakening activity in rat assessed as increased wakefulness at 3 to 10 mg/kg, po; type: functional, organism-based; how it was run: as §1
[3] = Plasma concentration in cynomolgus monkey at 30 mg/kg, iv after 15 mins; type: ADME, organism-based, Macaca fascicularis; parameters: dose 30 mg/kg, route intravenous
[4] = Plasma concentration in cynomolgus monkey at 10 mg/kg, iv after 15 mins; type: ADME, organism-based, Macaca fascicularis; parameters: dose 10 mg/kg, route intravenous
How it was run: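 Anaesthetized cynomolgus monkeys were dosed 10 mg/kg i.v. Plasma drug concentrations were measured at 5, 15 and 30 min post-dose, alongside arterial pressure, heart rate and ECG intervals.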

Cynomolgus monkey = assay: Cardiotoxicity in cynomolgus monkey assessed as blood arterial pressure and heart rate at 10 mg/kg, iv; type: toxicity, organism-based, Macaca fascicularis; parameters: dose 10 mg/kg, route intravenous; settings: in vivo
How it was run: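 Anaesthetized cynomolgus monkeys dosed 10 mg/kg i.v. Arterial blood pressure, heart rate and ECG (PR, QRS, QTc intervals) monitored. Plasma drug sampled at 5, 15 and 30 min post-dose.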

Mus musculus [5] = assay: Neurologic toxicity in mouse at 10 to 30 mg/kg, po; type: organism-based; parameters: dose 10-30 mg/kg, route oral; settings: in vivo
How it was run: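 Acute oral behavioral safety evaluation in mice. Oral doses were 0, 10 and 30 mg/kg. Behavioral, neurologic and autonomic signs were scored.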

Mus musculus [6] = assay: Toxicity in mouse assessed as behavioral side effect at 30 mg/kg, po; type: organism-based; parameters: dose 30 mg/kg, route oral; settings: in vivo
How it was run: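 Group acute oral behavioral safety study in mice at 30 mg/kg p.o., scored for behavioral side effects.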

[7] = Genotoxicity in micronucleus (unknown origin) at 5 to 950 ug/ml in presence of human liver microsomes; type: toxicity, Microsome
How it was run: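 Ames II and micronucleus tests, Ames over 3–1000 µg/mL and MNT over 5–950 µg/mL. Each run with and without metabolic activation by human liver microsome preparations.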

[8] = molecular target: Voltage-gated inwardly rectifying potassium channel KCNH2 (Homo sapiens, UniProt Q12809); assay: Inhibition of human ERG expressed in CHO cells by patch-clamp technique; type: cell-based
Chain of Voltage-gated inwardly rectifying potassium channel KCNH2 (Q12809 whole entry): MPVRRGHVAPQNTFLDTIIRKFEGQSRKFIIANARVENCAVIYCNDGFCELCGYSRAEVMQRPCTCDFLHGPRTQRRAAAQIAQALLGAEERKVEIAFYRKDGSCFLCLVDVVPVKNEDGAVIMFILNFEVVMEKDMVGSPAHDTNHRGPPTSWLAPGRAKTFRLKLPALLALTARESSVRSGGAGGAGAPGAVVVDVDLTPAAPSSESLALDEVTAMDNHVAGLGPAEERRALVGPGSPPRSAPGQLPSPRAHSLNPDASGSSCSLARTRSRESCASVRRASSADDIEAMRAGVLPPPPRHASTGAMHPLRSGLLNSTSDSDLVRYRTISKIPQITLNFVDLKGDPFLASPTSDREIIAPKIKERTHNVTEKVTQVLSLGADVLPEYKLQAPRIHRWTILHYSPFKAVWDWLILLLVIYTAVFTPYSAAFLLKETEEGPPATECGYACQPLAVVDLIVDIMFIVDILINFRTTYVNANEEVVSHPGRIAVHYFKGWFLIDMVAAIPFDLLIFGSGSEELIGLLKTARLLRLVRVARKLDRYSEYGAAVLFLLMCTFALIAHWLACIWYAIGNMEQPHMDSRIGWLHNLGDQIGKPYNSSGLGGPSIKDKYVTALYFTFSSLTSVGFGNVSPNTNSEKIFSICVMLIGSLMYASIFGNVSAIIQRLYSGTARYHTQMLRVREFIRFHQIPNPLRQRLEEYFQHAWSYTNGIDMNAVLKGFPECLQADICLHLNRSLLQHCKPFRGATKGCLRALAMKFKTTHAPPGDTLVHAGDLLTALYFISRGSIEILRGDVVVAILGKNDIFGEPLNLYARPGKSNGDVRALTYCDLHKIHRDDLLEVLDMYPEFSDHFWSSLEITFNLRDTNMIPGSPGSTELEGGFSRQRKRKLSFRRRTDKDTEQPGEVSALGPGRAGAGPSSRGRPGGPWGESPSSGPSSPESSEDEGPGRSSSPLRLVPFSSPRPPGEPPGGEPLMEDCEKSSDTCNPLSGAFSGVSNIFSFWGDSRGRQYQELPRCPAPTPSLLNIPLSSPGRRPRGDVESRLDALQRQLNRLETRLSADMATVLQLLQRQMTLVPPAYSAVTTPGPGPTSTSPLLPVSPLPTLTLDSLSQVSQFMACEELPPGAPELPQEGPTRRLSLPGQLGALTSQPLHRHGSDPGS
How it was run: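 hERG current recorded by whole-cell patch clamp in CHO cells stably transfected with the human ERG gene.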

[9] = Inhibition of CYP450 in human hepatocytes at > 100 uM; type: ADME, cell-based, Hepatocyte
[10] = Oral bioavailability in Sprague-Dawley rat plasma at 10 mg/kg; type: ADME, organism-based
How it was run: (§2)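 Male Sprague–Dawley rats received 2 mg/kg i.v. (0.5 mg/mL in saline) or 10 mg/kg p.o. (1.0 mg/mL in 0.5% MC/0.2% Tween80). Plasma and brain AUC0-inf were measured, and the B/P ratio was calculated from i.v. AUC0-inf.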

[11] = Elimination half life in Sprague-Dawley rat plasma at 10 mg/kg, po; type: ADME, organism-based; parameters: dose 10 mg/kg, route oral; settings: read-out: beta t1/2 (converted)
How it was run: (§3)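 Oral gavage at 10 mg/kg to male OF1 mice (vehicle 5% DMSO/0.5% MC/0.2% Tween80, 1.0 mg/mL) or male Sprague-Dawley rats (vehicle 0.5% MC/0.2% Tween80, 1.0 mg/mL). Plasma and brain exposure and half-life determined.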

[12] = AUC (0 to infinity) in Sprague-Dawley rat plasma at 10 mg/kg, po; type: ADME, organism-based; parameters: time infinity, dose 10 mg/kg, route oral; how it was run: as §3
Plasma [13] = assay: Clearance in Sprague-Dawley rat plasma at 2 mg/kg, iv; type: ADME, organism-based; parameters: dose 2 mg/kg, route intravenous; settings: in vivo
How it was run: (§4)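 Male OF1 mice or male Sprague-Dawley rats, single 2 mg/kg i.v. dose. Mouse vehicle 50% 1-methyl-2-pyrrolidinone in saline at 1.0 mg/mL; rat vehicle saline at 0.5 mg/mL. Plasma and brain levels followed over time; AUC0-inf, t1/2 and clearance derived from exposure. Brain/plasma ratio uses i.v. AUC0-inf.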

[14] = Volume of distribution in Sprague-Dawley rat plasma at 2 mg/kg, iv; type: ADME, organism-based; parameters: dose 2 mg/kg, route intravenous; how it was run: as §2
[15] = Elimination half life in Sprague-Dawley rat plasma at 2 mg/kg, iv; type: ADME, organism-based; parameters: dose 2 mg/kg, route intravenous; settings: read-out: beta t1/2 (converted); how it was run: as §4
[16] = AUC (0 to infinity) in OF1 mouse brain at 2 mg/kg, iv; type: ADME, organism-based; parameters: time infinity, dose 2 mg/kg, route intravenous; how it was run: as §4
[17] = Elimination half life in OF1 mouse brain at 2 mg/kg, iv; type: ADME, organism-based; parameters: dose 2 mg/kg, route intravenous; settings: read-out: beta t1/2 (converted); how it was run: as §4
[18] = Elimination half life in OF1 mouse plasma at 10 mg/kg, po; type: ADME, organism-based; parameters: dose 10 mg/kg, route oral; settings: read-out: beta t1/2 (converted); how it was run: as §3
[19] = AUC in OF1 mouse plasma at 10 mg/kg, po; type: ADME, organism-based; parameters: dose 10 mg/kg, route oral; how it was run: as §3
Cytochrome P450 2D6 = Cytochrome P450 2D6 (Homo sapiens, UniProt P10635); assay: Inhibition of CYP2D6 (unknown origin); type: ADME
Chain of Cytochrome P450 2D6 (P10635 whole entry): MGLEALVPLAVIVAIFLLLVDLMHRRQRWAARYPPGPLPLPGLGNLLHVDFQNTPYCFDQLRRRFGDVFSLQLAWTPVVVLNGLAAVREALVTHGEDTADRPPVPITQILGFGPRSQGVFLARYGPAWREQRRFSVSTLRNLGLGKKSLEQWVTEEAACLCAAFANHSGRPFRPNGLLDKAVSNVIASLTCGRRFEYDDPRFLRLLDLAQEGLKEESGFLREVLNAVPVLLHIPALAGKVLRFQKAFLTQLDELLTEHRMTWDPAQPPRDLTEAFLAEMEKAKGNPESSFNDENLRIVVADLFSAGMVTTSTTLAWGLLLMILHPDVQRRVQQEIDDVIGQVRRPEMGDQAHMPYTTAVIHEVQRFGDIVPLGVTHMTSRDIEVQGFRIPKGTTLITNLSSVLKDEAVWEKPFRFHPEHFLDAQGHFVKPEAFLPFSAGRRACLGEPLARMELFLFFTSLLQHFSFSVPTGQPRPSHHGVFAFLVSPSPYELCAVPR

Cytochrome P450 1A2 = molecular target: T1, Cytochrome P450 1A2 (Homo sapiens, UniProt P05177); assay: Inhibition of CYP1A2 (unknown origin); type: ADME
T1 sequence (P05177 whole entry): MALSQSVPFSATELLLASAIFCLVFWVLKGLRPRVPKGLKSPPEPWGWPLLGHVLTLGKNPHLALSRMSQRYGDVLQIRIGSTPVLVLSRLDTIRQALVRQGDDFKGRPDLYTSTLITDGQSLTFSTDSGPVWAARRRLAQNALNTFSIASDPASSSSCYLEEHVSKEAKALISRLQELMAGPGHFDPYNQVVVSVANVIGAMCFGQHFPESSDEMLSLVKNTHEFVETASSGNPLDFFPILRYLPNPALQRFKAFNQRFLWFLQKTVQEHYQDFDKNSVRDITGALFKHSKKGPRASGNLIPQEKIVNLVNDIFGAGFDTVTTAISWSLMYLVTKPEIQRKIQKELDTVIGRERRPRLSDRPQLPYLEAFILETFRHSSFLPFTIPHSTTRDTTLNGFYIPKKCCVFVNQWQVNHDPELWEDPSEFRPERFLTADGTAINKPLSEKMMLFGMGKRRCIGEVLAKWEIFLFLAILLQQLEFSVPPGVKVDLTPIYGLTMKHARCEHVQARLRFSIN

CYP3A4 = CYP3A4 (Homo sapiens, UniProt P08684); assay: Inhibition of CYP3A4 (unknown origin) at 5 uM; type: ADME
Chain of CYP3A4 (P08684 whole entry): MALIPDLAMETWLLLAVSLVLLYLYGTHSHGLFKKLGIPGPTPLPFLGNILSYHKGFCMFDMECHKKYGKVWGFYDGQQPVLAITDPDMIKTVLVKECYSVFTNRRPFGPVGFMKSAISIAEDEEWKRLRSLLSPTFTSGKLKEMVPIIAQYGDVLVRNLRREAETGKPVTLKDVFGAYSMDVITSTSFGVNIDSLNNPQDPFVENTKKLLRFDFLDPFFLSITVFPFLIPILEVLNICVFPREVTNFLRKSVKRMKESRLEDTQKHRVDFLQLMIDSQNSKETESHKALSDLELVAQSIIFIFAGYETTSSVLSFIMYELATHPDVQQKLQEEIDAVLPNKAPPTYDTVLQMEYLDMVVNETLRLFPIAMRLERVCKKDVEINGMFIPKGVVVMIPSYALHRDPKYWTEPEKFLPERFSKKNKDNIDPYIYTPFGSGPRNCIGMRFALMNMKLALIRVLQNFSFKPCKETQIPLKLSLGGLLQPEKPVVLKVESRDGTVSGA

[20] = Biotransformation in human microsomes; type: ADME, Microsome; settings: read-out: Activity
How it was run: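 Percentage biotransformation measured in human liver microsomes in vitro.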

Plasma [21] = assay: Metabolic stability in rabbit plasma; type: ADME, cell-free, Oryctolagus cuniculus
How it was run: (§5)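 Compound stability measured in plasma of each species in vitro.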

Plasma [22] = assay: Metabolic stability in monkey plasma; type: ADME, cell-free, Macaca mulatta; settings: rhesus monkey; how it was run: as §5
Plasma [23] = assay: Metabolic stability in rat plasma; type: ADME, cell-free; how it was run: as §5
Plasma [24] = assay: Metabolic stability in mouse plasma; type: ADME, cell-free; how it was run: as §5
Homo sapiens = species: Homo sapiens; assay: Inhibition of sigma 2 receptor (unknown origin) at 10 uM
How it was run: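 CEREP selectivity panel: percent inhibition of control specific binding at 10 µM.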

Plasma [25] = assay: Metabolic stability in human plasma; type: ADME, cell-free; how it was run: as §5
[26] = molecular target: Histamine H3 receptor (Cavia porcellus) (UniProt Q9JI35); assay: Antagonist activity at histamine H3 receptor in guinea pig ileum assessed as inhibition of RAMH-induced inhibition of electrical field-stimulated contraction; type: tissue-based
Chain of Histamine H3 receptor (Cavia porcellus) (Q9JI35 whole entry): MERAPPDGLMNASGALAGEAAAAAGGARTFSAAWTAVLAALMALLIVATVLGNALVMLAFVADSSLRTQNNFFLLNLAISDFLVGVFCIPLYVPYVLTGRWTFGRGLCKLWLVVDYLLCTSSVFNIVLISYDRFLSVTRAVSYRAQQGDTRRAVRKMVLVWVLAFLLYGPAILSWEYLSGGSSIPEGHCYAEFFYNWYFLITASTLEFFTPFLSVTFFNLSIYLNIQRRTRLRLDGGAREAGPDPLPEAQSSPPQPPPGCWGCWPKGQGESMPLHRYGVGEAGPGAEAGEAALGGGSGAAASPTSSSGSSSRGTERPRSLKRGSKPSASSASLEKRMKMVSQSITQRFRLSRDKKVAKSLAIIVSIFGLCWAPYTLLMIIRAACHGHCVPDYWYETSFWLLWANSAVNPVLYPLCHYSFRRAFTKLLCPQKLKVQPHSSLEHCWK
How it was run: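 Isolated guinea pig ileum contracted by electrical field stimulation. Contractions inhibited with the H3 agonist RAMH; test compound examined for competitive antagonism of this RAMH effect.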

[27] = Solubility of the compound in water; type: physicochemical
Histamine receptor H3 = Histamine receptor H3 (Macaca mulatta, UniProt Q865E1); assay: Displacement of [3H]N-alpha-methylhistamine from rhesus monkey histamine H3 receptor expressed in CHO cells; type: cell-based
Chain of Histamine receptor H3 (Q865E1 whole entry): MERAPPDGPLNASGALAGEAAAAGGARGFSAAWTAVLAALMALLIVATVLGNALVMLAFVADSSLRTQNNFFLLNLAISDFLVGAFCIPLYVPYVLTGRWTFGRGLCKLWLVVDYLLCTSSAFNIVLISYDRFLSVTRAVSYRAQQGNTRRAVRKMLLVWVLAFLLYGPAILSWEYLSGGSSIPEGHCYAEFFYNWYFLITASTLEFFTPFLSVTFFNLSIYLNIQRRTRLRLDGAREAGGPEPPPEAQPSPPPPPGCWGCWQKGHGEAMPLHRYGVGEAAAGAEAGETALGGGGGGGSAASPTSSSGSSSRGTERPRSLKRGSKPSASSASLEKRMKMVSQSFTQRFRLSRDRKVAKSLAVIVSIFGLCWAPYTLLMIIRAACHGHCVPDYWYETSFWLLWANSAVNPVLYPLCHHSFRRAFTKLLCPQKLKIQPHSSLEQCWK
How it was run: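 Membranes from CHO cells stably expressing rhesus monkey H3 receptor. Competition binding against [3H]N-α-methylhistamine; Ki values are means of three or more determinations.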

## Cc1cc(N2CC[C@H](N3CCC[C@@H]3C)C2)ccc1NC(=O)C1CCOCC1
Rattus norvegicus [1]
  Activity: Active
Rattus norvegicus [2]
  Activity: Active
[3]
  concentration at 0.25 h: 11 µM
[4]
  concentration at 0.25 h: 14 µM
Cynomolgus monkey
  Activity: Non-toxic
Mus musculus [5]
  Activity: Non-toxic
Mus musculus [6]
  Activity: Non-toxic
[7]
  Activity: Non-toxic
[8]
  pIC50: 4.72
[9]
  inhibition (INH): Not Active
[10]
  bioavailability: 80%
[11]
  half-life: 3 h
[12]
  AUC(0-inf): 8400 ng·h/mL
Plasma [13]
  clearance: 16.7 mL/min/kg
[14]
  Vd: 3.1 L/kg
[15]
  half-life: 4.3 h
[16]
  AUC(0-inf): 380 ng·h/mL
[17]
  half-life: 0.83 h
[18]
  half-life: 2.3 h
[19]
  AUC: 3200 ng·h/mL
Cytochrome P450 2D6
  inhibition (INH): Active
Cytochrome P450 1A2
  inhibition (INH): Active
CYP3A4
  inhibition at 5 µM: 61%
[20]
  metabolised: < 5%
Plasma [21]
  Stability: Stable
Plasma [22]
  Stability: Stable
Plasma [23]
  Stability: Stable
Plasma [24]
  Stability: Stable
Homo sapiens
  inhibition: 53%
Plasma [25]
  Stability: Stable
[26]
  inhibition: Active
[27]
  solubility: 1100 µg/mL (≈ 2960 µM)
Histamine receptor H3
  pKi: 9.01
